A selection: hits, their analogues and other compounds. The true share with any hit is near 2.5%.
MEKK2 mut-MEK5 = signal of MEK5 binding to mutant human MEKK2 PB1 domain; percent response, % at 10 µM; actives 0.35% (n = 290,000); bead flow cytometry, Alexa488-MEK5 binding to MEKK2 mutant; in the data active = percent response above about 24%, passing the limit was not always enough
MEKK2wt PB1 HTS = raises or lowers MEK5 binding to wildtype human MEKK2 PB1 domain; bead flow cytometry, Alexa488-MEK5 binding to MEKK2 WT; actives lie on both sides; binding response (% of control), % at 10 µM; actives 1.1% (n = 290,000); AID 1531; in the data active = binding response below about 67% or above about 130%
ABCG2 block = blocks JC-1 efflux by human ABCG2 transporter | Q9UNQ0 | IgMXP3 cells, flow cytometry | inhibition, % at 6.6 µM | actives 0.1% (n = 190,000);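 active = inhibition above 80%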;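 also: 0% = DMSO and 100% = nicardipine control wells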
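Times: 10 min at 25 °C | Test system: Two drug-resistant human cell lines, ABCG2 and ABCB1 | Quantity: 3 million cells/mL final, two lines in 1:1 ratio | Signal: Flow cytometry, 530 nm JC-1 signal | Dosing: Compound at 6.6 µM | Controls: Nicardipine and DMSO wells | Reagent: JC-1 as fluorescent efflux pump substrate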
MEKK3 PB1 HTS = raises or lowers MEK5 binding to the human MEKK3 PB1 domain | Q99759 | bead-based flow cytometry, Alexa488-MEK5 binding to MEKK3; actives lie on both sides; 0 = blocked by unlabeled MEK5, 100 = vehicle | binding response (% of control), % at 10 µM | actives 1.4% (n = 290,000);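 active = binding response more than 3 SD above or below the average of its plate-row segment, actives on both sides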;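 also: Alexa488 bead fluorescence after subtracting the streptavidin-only scavenger bead signal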
Target sequence (Q99759 whole entry, looked up, the tested form may be a part): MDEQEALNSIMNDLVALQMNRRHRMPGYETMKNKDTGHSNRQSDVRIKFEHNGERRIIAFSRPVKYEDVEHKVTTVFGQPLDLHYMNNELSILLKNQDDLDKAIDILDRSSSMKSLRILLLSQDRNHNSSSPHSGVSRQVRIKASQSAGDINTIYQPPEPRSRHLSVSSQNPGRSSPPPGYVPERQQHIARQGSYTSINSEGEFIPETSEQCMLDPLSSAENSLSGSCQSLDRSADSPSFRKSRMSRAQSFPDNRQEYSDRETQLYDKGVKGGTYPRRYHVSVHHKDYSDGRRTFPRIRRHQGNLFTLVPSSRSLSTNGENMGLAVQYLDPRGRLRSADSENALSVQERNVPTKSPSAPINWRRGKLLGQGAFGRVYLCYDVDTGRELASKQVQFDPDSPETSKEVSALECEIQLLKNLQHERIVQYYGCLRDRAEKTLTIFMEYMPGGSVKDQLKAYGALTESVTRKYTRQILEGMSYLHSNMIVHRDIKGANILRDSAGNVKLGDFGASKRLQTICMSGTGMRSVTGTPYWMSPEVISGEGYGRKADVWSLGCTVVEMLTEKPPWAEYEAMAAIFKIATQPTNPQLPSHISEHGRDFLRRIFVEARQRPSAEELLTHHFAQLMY
ABCB1 inh = inhibitors of human ABCB1 transporter, ABCG2 counter-screen. P08183. actives 0.067% (n = 190,000). CCRF-Adr cells, JC-1 efflux, flow cytometry. AID 1326. inhibition, % at 6.6 µM; in the data active = inhibition above about 40%;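 also: 0% = vehicle and 100% = reference inhibitor; higher value means more JC-1 retained so stronger ABCB1 efflux block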
Efflux pump inh = blocks antifungal efflux pumps in multiplex yeast assay; S. cerevisiae Candida pump triplex, Nile Red efflux; inhibition, % at 10 µM; actives 0.44% (n = 330,000);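 active = plate passing quality check with inhibition over a set limit, or well fluorescence over plate mean plus 4 SD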;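 also: Nile Red retained in pooled yeast measured as flow cytometry median fluorescence; 0% = buffer negative control and 100% = Enniatin B positive control; higher means more Nile Red kept so more efflux inhibition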
MEKK2wt confirm = raises or lowers MEK5 binding to wildtype human MEKK2, retest; binding response (% of control), % at 10 µM; bead flow cytometry, Alexa488-MEK5 binding to MEKK2 WT; actives lie on both sides; AID 1892; shares compounds with MEKK3 PB1 HTS; actives 2.4% (n = 5,900); in the data active = binding response below about 16% or above about 210%; inactive = in between
MEKK2mut confirm = signal of MEK5 binding to mutant human MEKK2, retest; AID 1893; percent response, % at 10 µM; bead flow cytometry, Alexa488-MEK5 binding to MEKK2 mutant; actives 2% (n = 5,900); shares compounds with MEKK3 PB1 HTS; in the data active = percent response mostly above about 71%, no sharp cut-off; inactive = mostly below about 38%;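 also: higher means compound restores mutant binding toward wildtype level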
MEKK3 confirm = MEKK3-MEK5 PB1 inhibition, single concentration confirmation; bead flow cytometry, Alexa488-MEK5 binding to MEKK3; hits give low values; binding response (% of control), % at 10 µM; shares compounds with MEKK3 PB1 HTS; AID 1894; actives 1.8% (n = 5,900);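 active = binding response below 72% of control, or above a set upper limit, though filed actives all read lower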;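 also: 100% = DMSO only wells and 0% = binding blocked by excess unlabeled MEK5; lower values mean stronger disruption of MEK5 binding to MEKK3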
* = called active by the depositor; x = not tested or not shown; [ ] = remark or other dose.

SMILES	MEKK2 mut-MEK5	MEKK2wt PB1 HTS	ABCG2 block	MEKK3 PB1 HTS	ABCB1 inh	Efflux pump inh	MEKK2wt confirm	MEKK2mut confirm	MEKK3 confirm
CC(C)c1ccc(N(C)C(=O)Cc2c(C(=O)O)n(C)c3ccccc23)cc1	-15	-1.0*[inhibitor]	x	1.0*[inhibitor]	x	0	100	1	100
CCOc1ccccc1C(=O)Nc1ccccc1O	-7	74	13	78*[inhibitor]	1	0	105	5	103
COc1cc(O)c(C(CC(=O)N2CCOCC2)c2cc(OC)c(OC)c(OC)c2)c(OC)c1 (centres undefined)	3	154*	x	126	x	x	97	2	101
Cc1ccc(OCC(=O)c2cc(C)n(Cc3cccs3)c2C)c([N+](=O)[O-])n1	-5	92	36	89	2	0	x	x	x
Cc1ccc(C(=O)C(C)OC(=O)C2CC(=O)N(C3CCCCC3)C2)cc1 (centres undefined)	-5	96	2	99	0	0	x	x	x
O=C(COC(=O)C1CCCCC1)Nc1ccc(N2CCCCC2)cc1	47*	150*	0	102	-1	0	129	15	101
Cc1ccc(OCC(O)Cn2c(=N)n(Cc3ccccc3)c3ccccc32)cc1 (centres undefined)	6	140*	-4	106	2	0	120	8	99
Cc1nc(C)c(C(=O)NCc2ccc(Cl)cc2)o1	-6	81	20	76*[inhibitor]	-1	0	99	-2	104
O=C(c1ccc(OCCN2CCCCC2)cc1)c1c(-c2ccc(O)cc2)sc2cc(O)ccc12	28*	201*	x	111	x	0	143	33	94
Cc1cc(NC(=O)CN2C(=O)c3ccccc3S2(=O)=O)no1	10	107	x	103	x	0	x	x	x
O=C(Nc1ccc(Oc2ncnc3cc(Cl)ccc23)nc1)c1ccc(F)cc1	2	102	x	100	x	0	x	x	x
CCCOc1ccc2c(c1)C(=NN=C(N)N)c1cc(OCCC)ccc1-2	32*	191*	x	99	x	0	249*	88*	111
CC(NCCC1(Cc2ccccc2Cl)CCOC(C)(C)C1)c1cccs1 (centres undefined)	-3	92	x	95	x	0	x	x	x
Cc1cc(N=Nc2ccc(C)c(N=Nc3cc(C)c(N)cc3N)c2)c(N)cc1N	-7	76	x	67*[inhibitor]	x	0	89	10	70*
CCOC(=O)c1cc(CC)sc1NC(=O)C1CC(=O)NN1Cc1ccccc1 (centres undefined)	13	108	11	101	3	-1	x	x	x
O=C(NC1CC2CCCC(C1)N2C(=O)Nc1ccc(Cl)c(C(F)(F)F)c1)C1CC1 (centres undefined)	-6	94	2	96	0	0	x	x	x
COc1ccc(-c2cc(C(=O)N3CCN(C(=O)c4ccco4)CC3)[nH]n2)cc1	-1	102	x	100	x	0	x	x	x
O=C(NCCO)c1cc(-c2cc(C(=O)NCCO)c3ccccc3n2)nc2ccccc12	-2	101	x	102	x	0	x	x	x
Cc1ccc(S(=O)(=O)N2CCC(C(=O)NCCCN3CCCCCC3)CC2)cc1	25	160*	3	102	1	0	179	48	111
CCCCCc1cc(=O)oc2c(C(CCN3CCCCC3)c3cc(OC)c(OC)c(OC)c3)c(OC)cc(OC)c12 (centres undefined)	13	147*	x	108	x	0	155	25	102
Brc1cc2c(cc1C1Nc3ccccc3C3C=CCC31)OCO2 (centres undefined)	-2	98	1	67*[inhibitor]	0	0	98	-2	103
CN1CCN(CCCNCc2cn(CCC#N)c3ccccc23)CC1	25*	168*	x	106	x	0	151	29	107
CC1CCCN(CCOc2ccc(Br)cc2)C1 (centres undefined)	0	112	-3	198*	-1	3	91	-12	87
CCOc1ccccc1OCCCOc1ccc(C)cc1Cl	5	108	2	108	0	0	x	x	x
CC(=O)c1ccc(NC(=O)C2=CC(c3ccco3)=NS(=O)(=O)N2C)cc1	3	101	x	101	x	0	x	x	x
SMILES	MEKK2 mut-MEK5	MEKK2wt PB1 HTS	ABCG2 block	MEKK3 PB1 HTS	ABCB1 inh	Efflux pump inh	MEKK2wt confirm	MEKK2mut confirm	MEKK3 confirm
COc1ccccc1-c1cc(C(=O)NC2CCN(C)CC2)c2ccc(Cl)c(C)c2n1	28*	155*	x	105	x	1.6*	132	25	108
COc1cccc(/C=N/NC(=O)CCc2ccccc2)c1	5	101	1	103	0	0	x	x	x
COc1cccc(OCCOCCOc2ccc(C)cc2[N+](=O)[O-])c1	0	109	61	146*	2	0	97	-2	102
CC(C)(C)NC(=O)COC(=O)CNC(=O)c1cc(Cl)cc([N+](=O)[O-])c1	0	106	22	131*	1	0	92	-8	89
Cc1ccnc(NC(c2ccncc2)c2c(C)[nH]c3ccccc23)c1 (centres undefined)	16	132	2	106	0	0	x	x	x
Cc1ccc(-c2cnc(SCC(=O)N3CCCc4ccccc43)n2C)cc1	0	102	3	102	1	0	x	x	x
Cc1noc(C)c1COc1ccc(C(=O)OC(C)C(=O)Nc2ccc(S(=O)(=O)N3CCOCC3)cc2)cc1 (centres undefined)	2	105	3	152*	1	1	99	-2	104
CCN1CCN(Cc2ccc(NC(=O)c3cc(NC(=O)c4cnn(-c5ccccc5)c4N)cc(OC)c3)cc2C(F)(F)F)CC1	53*	151*	x	107	x	0	214*	48	100
COc1ccc(C(C)=O)cc1COC(=O)CNC(=O)c1ccccc1F	-1	103	0	138*	0	0	100	6	103
COc1ccc(CN2CCN(C(c3ccc(F)cc3)c3ccc(F)cc3)CC2)c(OC)c1OC	15	183*	x	114	x	0	138	34	105
O=C(NCc1ccco1)C1CCN(c2ccc(S(=O)(=O)N3CCOCC3)cc2[N+](=O)[O-])CC1	-10	79	4	71*[inhibitor]	0	0	100	-1	102

Screens as filed in PubChem BioAssay.
